Structures can show the parent of a compound that is named as a salt.
Columns and labels:
nAChRs = conditions: cited from earlier work
DAT = DAT (Rattus norvegicus, UniProt P23977); experiment: Synaptosomal [3H]DA uptake, rat striatal synaptosomes; assay type: biochemical
[1] = test system: METH-sensitized locomotor activity; experiment: METH-induced hyperactivity in METH-sensitized rats, GZ-11610 s.c.; assay type: in vivo, rat; conditions: 1-30 mg/kg, 15 min before METH 1 mg/kg s.c., vs vehicle
hERG channels = hERG channels (Homo sapiens, UniProt Q12809); experiment: [3H]Dofetilide binding to hERG channels on HEK-293 cell membranes
Sequence of hERG channels (Q12809 whole entry): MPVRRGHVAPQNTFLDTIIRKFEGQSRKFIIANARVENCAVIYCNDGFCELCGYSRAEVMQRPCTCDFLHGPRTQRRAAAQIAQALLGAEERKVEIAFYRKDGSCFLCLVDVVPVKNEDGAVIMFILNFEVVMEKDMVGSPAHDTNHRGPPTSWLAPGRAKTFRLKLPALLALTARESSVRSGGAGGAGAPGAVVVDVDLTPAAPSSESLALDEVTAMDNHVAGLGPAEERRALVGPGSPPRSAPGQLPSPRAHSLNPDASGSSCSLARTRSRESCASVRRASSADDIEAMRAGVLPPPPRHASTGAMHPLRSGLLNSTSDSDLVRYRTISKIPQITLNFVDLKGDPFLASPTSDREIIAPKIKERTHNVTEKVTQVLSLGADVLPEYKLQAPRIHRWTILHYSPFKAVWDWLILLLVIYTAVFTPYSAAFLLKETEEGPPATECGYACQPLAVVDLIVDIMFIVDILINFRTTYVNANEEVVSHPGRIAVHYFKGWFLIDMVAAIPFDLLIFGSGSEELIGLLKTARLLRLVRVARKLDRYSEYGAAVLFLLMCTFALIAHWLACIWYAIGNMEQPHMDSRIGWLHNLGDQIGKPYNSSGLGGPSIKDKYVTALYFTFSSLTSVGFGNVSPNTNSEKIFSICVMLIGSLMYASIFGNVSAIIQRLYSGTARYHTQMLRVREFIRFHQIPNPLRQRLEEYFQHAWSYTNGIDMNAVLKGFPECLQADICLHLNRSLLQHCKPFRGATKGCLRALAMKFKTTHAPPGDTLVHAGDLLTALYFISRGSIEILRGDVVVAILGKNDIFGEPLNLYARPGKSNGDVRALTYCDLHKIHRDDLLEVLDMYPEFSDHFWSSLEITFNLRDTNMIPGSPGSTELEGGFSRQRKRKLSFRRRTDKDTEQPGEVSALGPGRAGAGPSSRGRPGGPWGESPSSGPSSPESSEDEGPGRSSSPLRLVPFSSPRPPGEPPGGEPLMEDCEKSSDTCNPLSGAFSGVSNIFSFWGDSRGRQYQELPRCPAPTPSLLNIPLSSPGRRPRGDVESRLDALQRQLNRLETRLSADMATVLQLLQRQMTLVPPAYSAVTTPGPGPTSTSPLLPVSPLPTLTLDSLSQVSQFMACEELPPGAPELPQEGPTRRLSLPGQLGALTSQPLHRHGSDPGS

[2] = test system: METH-sensitized locomotor activity; experiment: METH-induced hyperactivity in METH-sensitized rats, GZ-11610 oral; assay type: in vivo, rat; conditions: 5.6-300 mg/kg
α4β2 nAChRs = α4β2 nAChRs (Rattus norvegicus, UniProt P09483+P12390); experiment: [3H]NIC binding to rat brain membranes; conditions: 0.1 nM - 0.1 mM
Sequence of α4β2 nAChRs (P09483 31-630): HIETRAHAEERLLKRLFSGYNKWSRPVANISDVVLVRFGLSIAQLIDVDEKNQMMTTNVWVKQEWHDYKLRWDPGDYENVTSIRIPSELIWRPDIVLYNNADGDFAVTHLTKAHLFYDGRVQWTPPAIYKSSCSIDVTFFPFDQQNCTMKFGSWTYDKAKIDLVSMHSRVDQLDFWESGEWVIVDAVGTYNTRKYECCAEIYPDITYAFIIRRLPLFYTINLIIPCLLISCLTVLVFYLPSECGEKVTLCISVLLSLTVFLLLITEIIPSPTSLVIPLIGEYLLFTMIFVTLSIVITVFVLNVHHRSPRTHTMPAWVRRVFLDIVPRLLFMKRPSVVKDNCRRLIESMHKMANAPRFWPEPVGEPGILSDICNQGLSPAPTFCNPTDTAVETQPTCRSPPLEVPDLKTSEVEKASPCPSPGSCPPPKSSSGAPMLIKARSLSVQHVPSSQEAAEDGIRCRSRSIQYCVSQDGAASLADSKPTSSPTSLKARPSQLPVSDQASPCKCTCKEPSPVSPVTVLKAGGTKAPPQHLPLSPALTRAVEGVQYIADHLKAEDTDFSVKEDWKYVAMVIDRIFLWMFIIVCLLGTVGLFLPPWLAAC
Sequence of α4β2 nAChRs (P12390 25-500): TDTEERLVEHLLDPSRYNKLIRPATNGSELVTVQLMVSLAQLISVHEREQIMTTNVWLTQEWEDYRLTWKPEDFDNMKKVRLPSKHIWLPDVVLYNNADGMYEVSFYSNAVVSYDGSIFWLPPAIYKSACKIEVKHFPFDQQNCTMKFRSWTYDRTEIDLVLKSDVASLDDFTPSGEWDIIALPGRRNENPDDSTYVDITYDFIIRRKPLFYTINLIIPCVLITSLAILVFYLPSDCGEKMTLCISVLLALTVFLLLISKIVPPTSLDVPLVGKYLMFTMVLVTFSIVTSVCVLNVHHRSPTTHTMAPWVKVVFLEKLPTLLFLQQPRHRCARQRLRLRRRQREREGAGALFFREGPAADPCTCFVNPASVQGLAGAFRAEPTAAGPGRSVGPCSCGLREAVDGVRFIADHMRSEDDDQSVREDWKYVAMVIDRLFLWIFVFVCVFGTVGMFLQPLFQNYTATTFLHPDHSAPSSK

SERT = SERT (Rattus norvegicus, UniProt P31652); experiment: Synaptosomal [3H]5-HT uptake, rat striatal synaptosomes; assay type: biochemical
Sequence of SERT (P31652 whole entry): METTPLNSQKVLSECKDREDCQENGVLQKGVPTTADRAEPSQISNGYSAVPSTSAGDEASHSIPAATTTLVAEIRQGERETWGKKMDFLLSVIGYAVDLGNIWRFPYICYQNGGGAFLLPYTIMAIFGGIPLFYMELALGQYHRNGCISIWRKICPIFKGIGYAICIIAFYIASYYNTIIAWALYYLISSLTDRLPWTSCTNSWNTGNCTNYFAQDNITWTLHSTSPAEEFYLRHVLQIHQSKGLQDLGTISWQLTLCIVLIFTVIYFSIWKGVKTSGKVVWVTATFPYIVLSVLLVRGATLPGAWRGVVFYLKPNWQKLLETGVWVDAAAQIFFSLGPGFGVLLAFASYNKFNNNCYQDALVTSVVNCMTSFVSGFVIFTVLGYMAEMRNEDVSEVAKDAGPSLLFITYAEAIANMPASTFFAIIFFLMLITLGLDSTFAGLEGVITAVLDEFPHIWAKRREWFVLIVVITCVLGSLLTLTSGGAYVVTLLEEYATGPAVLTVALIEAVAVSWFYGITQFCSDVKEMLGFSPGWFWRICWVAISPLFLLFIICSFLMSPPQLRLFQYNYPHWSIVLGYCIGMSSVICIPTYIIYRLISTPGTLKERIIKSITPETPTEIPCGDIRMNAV

α7 nAChRs = α7 nAChRs (Rattus norvegicus, UniProt Q05941); experiment: [3H]MLA binding to rat brain membranes; conditions: 0.1 nM - 0.1 mM
Sequence of α7 nAChRs (Q05941 23-502): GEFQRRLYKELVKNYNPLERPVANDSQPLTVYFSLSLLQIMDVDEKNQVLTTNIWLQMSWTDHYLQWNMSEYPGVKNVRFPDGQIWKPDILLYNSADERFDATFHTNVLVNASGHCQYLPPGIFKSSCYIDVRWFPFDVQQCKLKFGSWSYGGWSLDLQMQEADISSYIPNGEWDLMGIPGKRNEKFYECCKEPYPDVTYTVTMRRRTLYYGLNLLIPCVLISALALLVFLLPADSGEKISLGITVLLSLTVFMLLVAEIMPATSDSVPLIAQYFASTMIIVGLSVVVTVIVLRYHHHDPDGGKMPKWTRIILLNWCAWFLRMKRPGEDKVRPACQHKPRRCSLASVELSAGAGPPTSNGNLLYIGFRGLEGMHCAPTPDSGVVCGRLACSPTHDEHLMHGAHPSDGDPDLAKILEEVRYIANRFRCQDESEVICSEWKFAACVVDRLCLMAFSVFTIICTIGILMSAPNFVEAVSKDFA
In short: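 Membranes from rat whole brain minus cortex and cerebellum, washed by repeated 31,000 g spins, with a 10 min 37°C incubation. Binding used 100–140 μg protein, test compound at 7–9 concentrations (0.1 nM–0.1 mM), and [3H]MLA added at 3 nM, in HEPES saline buffer pH 7.5, for 60 min at room temperature. Nonspecific binding was defined with 10 μM nicotine. Read-out by PEI-GF/B filtration and scintillation; n=3.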

VMAT2 = VMAT2 (Rattus norvegicus, UniProt Q01827); experiment: Vesicular [3H]DA uptake, rat striatal synaptic vesicles; assay type: biochemical
Sequence of VMAT2 (Q01827 whole entry): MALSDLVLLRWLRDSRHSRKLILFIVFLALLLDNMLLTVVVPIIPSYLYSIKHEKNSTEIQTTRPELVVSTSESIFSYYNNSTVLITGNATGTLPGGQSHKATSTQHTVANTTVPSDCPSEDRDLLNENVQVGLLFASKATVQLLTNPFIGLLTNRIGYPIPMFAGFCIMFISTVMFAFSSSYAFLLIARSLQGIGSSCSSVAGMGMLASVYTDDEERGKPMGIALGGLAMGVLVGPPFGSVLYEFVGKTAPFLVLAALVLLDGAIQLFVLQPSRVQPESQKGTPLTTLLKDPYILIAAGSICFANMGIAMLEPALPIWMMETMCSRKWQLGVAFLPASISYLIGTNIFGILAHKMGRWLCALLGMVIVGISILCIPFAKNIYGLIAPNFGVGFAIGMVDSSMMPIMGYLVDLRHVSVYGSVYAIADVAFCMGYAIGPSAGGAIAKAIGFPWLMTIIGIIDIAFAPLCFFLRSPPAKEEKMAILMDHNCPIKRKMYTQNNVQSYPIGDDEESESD

locomotor activity = experiment: Locomotor sensitization to repeated METH administration; assay type: in vivo, rat
In short: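 Rats randomly assigned to METH or saline groups. Day 0: 60 min chamber habituation without injection. Distance traveled on Days 1 and 10 compared with saline controls and with Day 1.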

[3] = cited from earlier work
[4] = test system: cells co-expressing VMAT2 and DAT; conditions: dissociated cells co-expressing VMAT2 and DAT; cited from earlier work

Sequence of DAT (P23977 whole entry): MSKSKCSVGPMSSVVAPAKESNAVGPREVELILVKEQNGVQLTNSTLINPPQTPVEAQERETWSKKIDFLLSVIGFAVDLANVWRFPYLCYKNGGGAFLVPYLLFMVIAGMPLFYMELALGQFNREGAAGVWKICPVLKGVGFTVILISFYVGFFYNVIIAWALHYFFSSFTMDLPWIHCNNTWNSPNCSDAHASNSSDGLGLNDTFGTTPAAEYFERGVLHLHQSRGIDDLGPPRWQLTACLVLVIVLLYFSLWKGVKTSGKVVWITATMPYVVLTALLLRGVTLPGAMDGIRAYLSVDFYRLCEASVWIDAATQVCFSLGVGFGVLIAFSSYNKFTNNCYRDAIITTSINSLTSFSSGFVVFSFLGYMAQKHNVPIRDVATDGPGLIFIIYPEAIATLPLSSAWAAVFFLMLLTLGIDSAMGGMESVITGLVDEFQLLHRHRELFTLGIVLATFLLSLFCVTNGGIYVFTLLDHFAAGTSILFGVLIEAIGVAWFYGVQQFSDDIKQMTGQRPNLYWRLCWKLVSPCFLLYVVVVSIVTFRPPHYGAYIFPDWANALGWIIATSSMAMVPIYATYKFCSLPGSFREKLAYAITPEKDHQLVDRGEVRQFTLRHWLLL

## COc1ccc(CCC2CCCC(CCc3ccc(OC)cc3)N2C[C@@H](O)CO)cc1.Cl (stereo in doubt) [GZ-793A, R-N-(1,2-dihydroxypropyl)-2,6-cis-di-(4-methoxyphenethyl)piperidine hydrochloride]
nAChRs
  selectivity for VMAT2 over nAChRs: > 1000 fold

## COc1ccc(CCCN[C@H](C)Cc2ccccc2)cc1 [GZ-11610, R-3-(4-methoxyphenyl)-N-(1-phenylpropan-2-yl)propan-1-amine]
DAT
  Ki: 2.51 µM
DAT; 0.1 nM - 0.1 mM
  Imax of [3H]DA uptake at DAT: > 95%
[1]
  effect on distance traveled after METH in the METH-sensitized group: dose-dependently reduced the distance traveled
hERG channels
  Ki: 9.5 µM
hERG channels; HEK-293 cell membranes, 0.1 nM - 0.1 mM
  Imax of [3H]dofetilide binding to hERG channels: > 80%
[2]; 15 min before METH 1 mg/kg s.c., vs vehicle
  effect on distance traveled after METH in the METH-sensitized group: reduced the distance traveled
[2]; one-way ANOVA
  effect on locomotor activity in the saline group: no significant GZ-11610 effects on locomotor activity
α4β2 nAChRs
  Imax, inhibition of [3H]NIC binding: < 20%
SERT
  Imax of [3H]5-HT uptake at SERT: > 95%
  Ki: 5.55 µM
α7 nAChRs
  Imax, inhibition of [3H]MLA binding: < 20%
VMAT2; 0.1 nM - 0.1 mM
  maximal inhibition (Imax) of [3H]DA uptake at VMAT2: > 95%
VMAT2; read-out: Ki, inhibition of [3H]DA uptake at VMAT2, rat striatal synaptic vesicles
  Ki: 0.0087 µM

## CN[C@@H](C)Cc1ccccc1 [METH, (+)-Methamphetamine hydrochloride]
Locomotor activity; METH 1 mg/kg s.c. once daily for 10 days
  distance traveled compared to saline, Day 10: increased distance traveled (p < 0.05)
Locomotor activity; acute METH 1 mg/kg s.c.
  distance traveled compared to saline, Day 1: increased (p < 0.05) distance traveled
[3]
  LogP: 2.10

## COc1cc2c(cc1OC)[C@H]1C[C@@H](O)[C@H](CC(C)C)CN1CC2 [dihydrotetrabenazene]
[4]
  reduction of METH-evoked DA efflux: 60%

## CN1[C@@H](CC(=O)c2ccccc2)CCC[C@H]1C[C@H](O)c1ccccc1 [lobeline]
[4]
  reduction of METH-evoked DA efflux: 60%

— article PMC7047575 (The AAPS journal, 2018)
